Assays:
[1] = biological target: T1, 5-hydroxytryptamine receptor 1A (Rattus norvegicus, UniProt P19327); test: Ability to displace [3H]8-OH-DPAT from 5-hydroxytryptamine 1A receptor
T1 sequence (P19327 whole entry): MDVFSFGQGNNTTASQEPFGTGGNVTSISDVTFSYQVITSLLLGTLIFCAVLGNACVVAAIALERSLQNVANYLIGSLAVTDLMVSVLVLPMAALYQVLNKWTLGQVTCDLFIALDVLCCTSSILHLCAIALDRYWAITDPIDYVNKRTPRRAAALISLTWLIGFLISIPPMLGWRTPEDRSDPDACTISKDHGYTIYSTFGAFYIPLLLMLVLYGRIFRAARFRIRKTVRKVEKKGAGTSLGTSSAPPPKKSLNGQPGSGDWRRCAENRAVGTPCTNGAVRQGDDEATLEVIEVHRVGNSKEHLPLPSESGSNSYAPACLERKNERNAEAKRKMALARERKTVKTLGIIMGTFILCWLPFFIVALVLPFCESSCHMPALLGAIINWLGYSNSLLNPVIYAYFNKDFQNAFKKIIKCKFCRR
Procedure, shortened: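 Rat hippocampal membranes, [3H]8-OH-DPAT radioligand. Ki from at least three competition experiments, each with 10–14 drug concentrations run in triplicate. Ki calculated with the Cheng–Prusoff equation.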

Rattus norvegicus [2] = species: Rattus norvegicus; test: Dose Inducing behavioral syndrome(FT: forepaw treading) by the compound in reserpine pretreated rats.; assay type: functional
Procedure, shortened: (§1)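 Male Wistar rats (260–300 g), groups of 6, given reserpine 1 mg/kg sc 18 h before test. Compounds given ip as 1% Tween 80 suspension. FBP and FT rated 0–3 in 45-s sessions every 3 min, starting 3 min after dosing. Score summed over 5 periods (max 15 per symptom). Mean ± SEM; Newman–Keuls test.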

Rattus norvegicus [3] = species: Rattus norvegicus; test: Effective dose of the required to inhibit symptoms produced by 8-OH-DPAT; assay type: functional
Procedure, shortened: (§2)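 Reserpinized male Wistar rats (reserpine 1 mg/kg sc, 18 h before), groups of 6. Compound given ip in 1% Tween 80 60 min before 8-OH-DPAT 5 mg/kg sc. FBP/FT rated 0–3 at 3, 6, 9, 12 and 15 min after agonist, summed (max 15). Mean ± SEM; Newman–Keuls test; ED50 with range.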

Rattus norvegicus [4] = species: Rattus norvegicus; test: Effect on 8-OH-DAPT- induced behavioral syndrome(FT: forepaw treading) by the compound in reserpine pretreated rats at a dose of 2.; assay type: functional
Rattus norvegicus [5] = species: Rattus norvegicus; test: Effect on 8-OH-DAPT- induced behavioral syndrome(FBP: flat body posture) by the compound in reserpine pretreated rats at a dose of 2.; assay type: functional
Rattus norvegicus [6] = species: Rattus norvegicus; test: Effect on 8-OH-DAPT- induced behavioral syndrome(FBP: flat body posture) by the compound in reserpine pretreated rats at a dose of 4.; assay type: functional; procedure, shortened: as §2
Rattus norvegicus [7] = species: Rattus norvegicus; test: Effect on 8-OH-DAPT- induced behavioral syndrome(FT: forepaw treading) by the compound in reserpine pretreated rats at a dose of 8.; assay type: functional; procedure, shortened: as §2
Rattus norvegicus [8] = species: Rattus norvegicus; test: Induction of behavioral syndrome(FT: forepaw treading) by the compound in reserpine pretreated rats at a dose of 2.; assay type: functional
Rattus norvegicus [9] = species: Rattus norvegicus; test: Induction of behavioral syndrome(FT: forepaw treading) by the compound in reserpine pretreated rats at a dose of 4.; assay type: functional
Procedure, shortened: (§3)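 Male Wistar rats (260–300 g) were given reserpine 1 mg/kg sc in saline 18 h before testing. Test compound was then given alone ip as a 1% Tween 80 suspension (2 mL/kg). FBP and FT were each scored 0–3 and summed (maximum 15). n=6 per group; mean ± SEM; Newman–Keuls test.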

Rattus norvegicus [10] = species: Rattus norvegicus; test: Induction of behavioral syndrome(FT: forepaw treading) by the compound in reserpine pretreated rats at a dose of 8.; assay type: functional; procedure, shortened: as §3
Rattus norvegicus [11] = species: Rattus norvegicus; test: Effect on 8-OH-DAPT- induced behavioral syndrome(FBP: flat body posture) by the compound in reserpine pretreated rats at a dose of 8.; assay type: functional; procedure, shortened: as §2
Rattus norvegicus [12] = species: Rattus norvegicus; test: Induction of behavioral syndrome(FBP: flat body posture) by the compound in reserpine pretreated rats at a dose of 2.; assay type: functional; procedure, shortened: as §1
Rattus norvegicus [13] = species: Rattus norvegicus; test: Induction of behavioral syndrome(FBP: flat body posture) by the compound in reserpine pretreated rats at a dose of 4.; assay type: functional; procedure, shortened: as §3
Rattus norvegicus [14] = species: Rattus norvegicus; test: Induction of behavioral syndrome(FBP: flat body posture) by the compound in reserpine pretreated rats at a dose of 8.; assay type: functional; procedure, shortened: as §3
Rattus norvegicus [15] = test: Induction of LLR(lower lip retraction) by the compound in rats at a dose of 8 mg/kg; assay type: functional
Procedure, shortened: (§4)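 Male Wistar rats, groups of 6, given compound alone ip as 1% Tween 80 suspension. Lower incisor visibility scored 0/0.5/1 at 15, 30 and 45 min after dosing, summed (max 3 per rat). Mean ± SEM versus vehicle, Newman–Keuls test; ED50 with range.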

Rattus norvegicus [16] = test: Effect on 8-OH-DPAT-Induced LLR(lower lip retraction) in rats at a dose of 16 mg/kg; assay type: functional
Procedure, shortened: (§5)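 Male Wistar rats, groups of 6. Compound given ip in 1% Tween 80 45 min before 8-OH-DPAT 1 mg/kg sc. Lower incisor visibility scored 0/0.5/1 at 15, 30 and 45 min after agonist, summed (max 3). Mean ± SEM; Newman–Keuls test; ED50 with range.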

Rattus norvegicus [17] = test: Effect on 8-OH-DPAT-Induced LLR(lower lip retraction) in rats at a dose of 4 mg/kg; assay type: functional; procedure, shortened: as §5
Rattus norvegicus [18] = test: Effect on 8-OH-DPAT-Induced LLR(lower lip retraction) in rats at a dose of 8 mg/kg; assay type: functional; procedure, shortened: as §5
Rattus norvegicus [19] = test: Induction of LLR(lower lip retraction) by the compound in rats at a dose of 4 mg/kg; assay type: functional; procedure, shortened: as §4
Rattus norvegicus [20] = test: Induction of LLR(lower lip retraction) by the compound in rats at a dose of 16 mg/kg; assay type: functional; procedure, shortened: as §4
Rattus norvegicus [21] = species: Rattus norvegicus; test: Effect on 8-OH-DAPT- induced behavioral syndrome(FT: forepaw treading) by the compound in reserpine pretreated rats at a dose of 4.; assay type: functional; procedure, shortened: as §2
Rattus norvegicus [22] = species: Rattus norvegicus; test: Dose inhibiting 8-OH-DPAT-induced behavioral syndrome(FBP: flat body posture) by the compound in reserpine pretreated rats.
Rattus norvegicus [23] = species: Rattus norvegicus; test: Dose Inducing behavioral syndrome(FBP: flat body posture) by the compound in reserpine pretreated rats; assay type: functional; procedure, shortened: as §1
Rattus norvegicus [24] = species: Rattus norvegicus; test: Effect on 8-OH-DAPT- induced behavioral syndrome(FT: forepaw treading) by the compound in reserpine pretreated rats at a dose of 16; FT mean score; assay type: functional; procedure, shortened: as §2
Rattus norvegicus [25] = species: Rattus norvegicus; test: Effect on 8-OH-DAPT- induced behavioral syndrome(FT: forepaw treading) by the compound in reserpine pretreated rats at a dose of 4; FT mean score; assay type: functional; procedure, shortened: as §2
Rattus norvegicus [26] = species: Rattus norvegicus; test: Effect on 8-OH-DAPT- induced behavioral syndrome(FBP: flat body posture) by the compound in reserpine pretreated rats at a dose of 16; FBP mean score; assay type: functional; procedure, shortened: as §2
Rattus norvegicus [27] = species: Rattus norvegicus; test: Effect on 8-OH-DAPT- induced behavioral syndrome(FBP: flat body posture) by the compound in reserpine pretreated rats at a dose of 4; FBP mean score; assay type: functional; procedure, shortened: as §2
Rattus norvegicus [28] = species: Rattus norvegicus; test: Effect on 8-OH-DAPT- induced behavioral syndrome(FT: forepaw treading) by the compound in reserpine pretreated rats at a dose of 8; FT mean score; assay type: functional; procedure, shortened: as §2
Rattus norvegicus [29] = species: Rattus norvegicus; test: Induction of behavioral syndrome(FT: forepaw treading) by the compound in reserpine pretreated rats at a dose of 16; FT mean score; assay type: functional; procedure, shortened: as §3
Rattus norvegicus [30] = species: Rattus norvegicus; test: Induction of behavioral syndrome(FT: forepaw treading) by the compound in reserpine pretreated rats at a dose of 4; FT mean score; assay type: functional; procedure, shortened: as §3
Rattus norvegicus [31] = species: Rattus norvegicus; test: Induction of behavioral syndrome(FT: forepaw treading) by the compound in reserpine pretreated rats at a dose of 8; FT mean score; assay type: functional; procedure, shortened: as §3
Rattus norvegicus [32] = species: Rattus norvegicus; test: Effect on 8-OH-DAPT- induced behavioral syndrome(FBP: flat body posture) by the compound in reserpine pretreated rats at a dose of 8; FBP mean score; assay type: functional; procedure, shortened: as §2
Rattus norvegicus [33] = species: Rattus norvegicus; test: Induction of behavioral syndrome(FBP: flat body posture) by the compound in reserpine pretreated rats at a dose of 16; FBP mean score; assay type: functional; procedure, shortened: as §1
Rattus norvegicus [34] = species: Rattus norvegicus; test: Induction of behavioral syndrome(FBP: flat body posture) by the compound in reserpine pretreated rats at a dose of 4; FBP mean score; assay type: functional; procedure, shortened: as §3
Rattus norvegicus [35] = species: Rattus norvegicus; test: Induction of behavioral syndrome(FBP: flat body posture) by the compound in reserpine pretreated rats at a dose of 8; FBP mean score; assay type: functional; procedure, shortened: as §3
Rattus norvegicus [36] = test: Effect on 8-OH-DPAT-Induced LLR(lower lip retraction) in rats at a dose of 16 mg/kg; LLR score; assay type: functional; procedure, shortened: as §5
Rattus norvegicus [37] = test: Effect on 8-OH-DPAT-Induced LLR(lower lip retraction) in rats at a dose of 8 mg/kg; LLR score; assay type: functional; procedure, shortened: as §5
Rattus norvegicus [38] = test: Induction of LLR(lower lip retraction) by the compound in rats at a dose of 16 mg/kg; LLR score; assay type: functional; procedure, shortened: as §4
Rattus norvegicus [39] = test: Induction of LLR(lower lip retraction) by the compound in rats at a dose of 4 mg/kg; LLR score; assay type: functional; procedure, shortened: as §4
Rattus norvegicus [40] = test: Induction of LLR(lower lip retraction) by the compound in rats at a dose of 8 mg/kg; LLR score; assay type: functional; procedure, shortened: as §4
Rattus norvegicus [41] = test: Effect on 8-OH-DPAT-Induced LLR(lower lip retraction) in rats at a dose of 4 mg/kg; LLR score; assay type: functional; procedure, shortened: as §5

Work on `COc1ccccc1N1CCN(CCCCN2C(=O)[C@H]3CCCC[C@H]3C2=O)CC1` yielded a Ki [1] of 4 nM, an ED50 (Rattus norvegicus [2]) of 2.6 mg/kg and an ED50 (Rattus norvegicus [3]) of 7.5 mg/kg. It also gave an FT mean score (Rattus norvegicus [4]) of 3.8, an FBP mean score (Rattus norvegicus [5]) of 8.3 and an FBP mean score (Rattus norvegicus [6]) of 6.7. For the same compound, the FT mean score (Rattus norvegicus [7]) was 0.5, the FT mean score (Rattus norvegicus [8]) was 0.2 and the FT mean score (Rattus norvegicus [9]) was 0.2. The FT mean score (Rattus norvegicus [10]) was 0.2, the FBP mean score (Rattus norvegicus [11]) was 5.5 and the FBP mean score (Rattus norvegicus [12]) was 0.1. The FBP mean score (Rattus norvegicus [13]) was 0.2, the FBP mean score (Rattus norvegicus [14]) was 0.2 and the LLR score (Rattus norvegicus [15]) was 0.5. It also gave an LLR score (Rattus norvegicus [16]) of 0.7, an LLR score (Rattus norvegicus [17]) of 1.7 and an LLR score (Rattus norvegicus [18]) of 1.3. For the same compound, the LLR score (Rattus norvegicus [19]) was 0.5, the LLR score (Rattus norvegicus [20]) was 0.8 and the FT mean score (Rattus norvegicus [21]) was 3.5. It also gave an ED50 (Rattus norvegicus [22]) of 3.2 mg/kg.

With `O=C1[C@H]2CCCC[C@H]2C(=O)N1C1CCC(N2CCc3ccccc3C2)CC1` (stereo not given in full) the Ki [1] was 1600 nM.

Work on `O=C1c2ccccc2C(=O)N1CCCCN1CCc2ccccc2C1` yielded a Ki [1] of 355 nM.

Compound `COc1ccccc1N1CCN(CCCn2nnc3ccccc32)CC1` has an ED50 (Rattus norvegicus [2]) of 5.2 mg/kg, an ED50 (Rattus norvegicus [23]) of 10.5 mg/kg and an ED50 (Rattus norvegicus [3]) of 6.5 mg/kg. The FT mean score (Rattus norvegicus [24]) was 2.6, the FT mean score (Rattus norvegicus [25]) was 5.8 and the FBP mean score (Rattus norvegicus [26]) was 6.1. For the same compound, the FBP mean score (Rattus norvegicus [27]) was 11.5, the FT mean score (Rattus norvegicus [28]) was 3.7 and the FT mean score (Rattus norvegicus [29]) was 0.1. The FT mean score (Rattus norvegicus [30]) was 0.2, the FT mean score (Rattus norvegicus [31]) was 0.2 and the FBP mean score (Rattus norvegicus [32]) was 8. For the same compound, the FBP mean score (Rattus norvegicus [33]) was 0.1, the FBP mean score (Rattus norvegicus [34]) was 0.2 and the FBP mean score (Rattus norvegicus [35]) was 0.2. It also gave an LLR score (Rattus norvegicus [36]) of 0.9, an LLR score (Rattus norvegicus [37]) of 0.7 and an LLR score (Rattus norvegicus [38]) of 0.6. For the same compound, the LLR score (Rattus norvegicus [39]) was 0, the LLR score (Rattus norvegicus [40]) was 0.1 and the LLR score (Rattus norvegicus [41]) was 1.1.
